Screens as filed in PubChem.
DNA FID counter – counter-screen for HCV NS3 helicase inhibitors: DNA intercalator displacement. 290,000 tested, 0.17% active. inhibition, % at 7.9 µM. DNA fluorescent intercalator displacement, fluorescence; in the data active = inhibition above about 37%;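 also: 0% = vehicle and 100% = reference compound; higher means more ethidium bromide displaced from hairpin DNA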
TRPC4 block – inhibitors of mouse TRPC4 channel; Q9QUQ5; HEK293 TRPC4beta/mu-opioid, DAMGO-evoked Fluo4 calcium flux; stronger effect = lower value; B-score at 10 µM; 300,000 tested, 0.39% active;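 active = B-score over 3 SD under the library average, no early fluorescence shift, positive overall ratio signal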
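Assay system: Stable TRPC4beta/mu-opioid receptor HEK293 cells | Reagent: DAMGO in two steps, submaximal then maximal | Compound dosing: Single concentration per test compound | Signal: Fluo4 Ca2+ flux fluorescence | Evaluation: Per-well B score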
TRPC6 activator – activators of mouse TRPC6 channel; B-score at 10 µM; Q61143; 310,000 tested, 0.13% active; AID 2550; HEK293-TRPC6 membrane potential dye fluorescence; stronger effect = higher value;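 active = B-score of the integrated fluorescence ratio above library mean plus 3 SD, and starting fluorescence ratio within library mean plus 5 SD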;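 also: higher score means more depolarization so channel activation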
TRPC6 inh – inhibitors of mouse TRPC6 channel | 310,000 tested, 1.1% active | Q61143 | B-score at 10 µM | HEK293-TRPC6, membrane potential dye, ACh-evoked depolarization; stronger effect = lower value;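 active = B-score under library mean minus 3 SD, initial fluorescence not abnormally high, positive integrated signal ratio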;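 also: B-score derived from integrated fluorescence ratio over the kinetic read; more negative B-score means stronger inhibition of depolarization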
TRPC4 agonist – opens the mouse TRPC4 cation channel. B-score at 10 µM. 310,000 tested, 0.49% active. AID 2237. HEK293 TRPC4beta/mu-opioid, Fluo4 calcium fluorescence; stronger effect = higher value;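 active = B-score above 5 SD of library B-scores, and initial fluorescence ratio not above library mean plus 5 SD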;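 also: positive B-score marks a calcium rise read as TRPC4 activation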
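Technique: kinetic Fluo4 calcium fluorescence; Test system: TRPC4beta and mu-opioid receptor HEK293 stable cells; Measure: B-scored integrated calcium fluorescence ratio; Benchmarks: low control buffer alone, high control maximal DAMGO; Schedule: 45 min room-temperature Fluo4 loading, 110 s read.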
TRPC4 potent – allosterically enhances the mouse TRPC4 cation channel; Q9QUQ5; HEK293 TRPC4beta/mu-opioid, DAMGO EC20, Fluo-4 Ca2+ flux; stronger effect = higher value; B-score at 10 µM; 310,000 tested, 0.42% active; AID 2227;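 active = B-score of calcium response area above 5 SD of library B-scores, with initial fluorescence ratio within 5 SD of library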;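 also: B-score of integrated fluorescence ratio over time as area under calcium response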
Active calls of the source: *. Only some compounds are listed: those with a hit (about 2.3% of all), similar ones and a draw of the others.

Cc1ccc(S(=O)(=O)c2c(C(=O)c3ccccc3)cnc3cc4c(cc23)OCCO4)cc1 was read as DNA FID counter 7, TRPC4 block inactive, TRPC6 activator inactive, TRPC6 inh inactive, TRPC4 agonist inactive and TRPC4 potent 18*.
Cc1ccc(-c2nc3cnccn3c2Nc2ccc3c(c2)OCO3)cc1 was read as DNA FID counter -17, TRPC4 block inactive, TRPC6 activator inactive, TRPC6 inh -5.7*, TRPC4 agonist inactive and TRPC4 potent inactive.
`N#CCSc1nnc2sc3ccccc3n12` gave DNA FID counter -4, TRPC4 block inactive, TRPC6 activator inactive, TRPC6 inh inactive, TRPC4 agonist inactive and TRPC4 potent inactive.
`CN1CCN(C(=O)c2cnn(-c3ccccc3)c2NC(=O)c2ccc(Br)cc2)CC1` gave DNA FID counter 16, TRPC4 block inactive, TRPC6 activator inactive, TRPC6 inh inactive, TRPC4 agonist inactive and TRPC4 potent inactive.
`CN(C)C(CNC(=O)Cc1cccc(C(F)(F)F)c1)c1ccco1` (configuration not stated) gave DNA FID counter 0, TRPC4 block inactive, TRPC6 activator inactive, TRPC6 inh inactive, TRPC4 agonist 90* and TRPC4 potent inactive.
For CN1CCN(Cc2nnc(-c3ccccc3)o2)CC1 the results were DNA FID counter 0, TRPC4 block inactive, TRPC6 activator inactive, TRPC6 inh inactive, TRPC4 agonist inactive and TRPC4 potent inactive.
For OC(COc1ccc(F)cc1Cl)CN1CCC(Cc2ccccc2)CC1 (configuration not stated) the results were DNA FID counter 39*, TRPC4 block inactive, TRPC6 activator inactive, TRPC6 inh inactive, TRPC4 agonist inactive and TRPC4 potent inactive.
CCCN(CCC)C(=O)CC(c1ccccc1)c1ccc(C)cc1O (configuration not stated) was read as DNA FID counter -38, TRPC4 block inactive, TRPC6 activator inactive, TRPC6 inh inactive, TRPC4 agonist inactive and TRPC4 potent inactive.
O=C(c1ccc2c(c1)OCCO2)N1CCN(c2ncc(C(F)(F)F)cc2Cl)CC1 was read as TRPC4 block inactive, TRPC6 activator inactive, TRPC6 inh inactive, TRPC4 agonist 49* and TRPC4 potent inactive.
Screening CC(C)Oc1ccc(C(=O)NC2CCCCC2)cc1 returned DNA FID counter -25, TRPC4 block inactive, TRPC6 activator inactive, TRPC6 inh inactive, TRPC4 agonist inactive and TRPC4 potent inactive.
`COc1ccc(NS(=O)(=O)c2cccc(C(=O)Nc3cccc(C(=O)O)c3)c2)cc1` gave DNA FID counter -17, TRPC4 block inactive, TRPC6 activator inactive, TRPC6 inh inactive, TRPC4 agonist inactive and TRPC4 potent inactive.
COC(=O)Nc1ccc2c(c1)OCO2 was read as DNA FID counter 1, TRPC4 block inactive, TRPC6 activator inactive, TRPC6 inh inactive, TRPC4 agonist inactive and TRPC4 potent inactive.
Screening CCN(CC)CCNC(=O)c1ccc(NC(=O)c2ccc(COc3ccccc3)cc2)cc1 returned DNA FID counter 38*, TRPC4 block inactive, TRPC6 activator inactive, TRPC6 inh inactive, TRPC4 agonist inactive and TRPC4 potent inactive.
`COc1cccc(CN(C)CC(=O)Nc2sc3c(c2C#N)CCC3)c1OC` gave DNA FID counter -18, TRPC4 block inactive, TRPC6 activator inactive, TRPC6 inh inactive, TRPC4 agonist inactive and TRPC4 potent inactive.
CCc1ccc(OCC(=O)NC2CCCCC2)c(Br)c1 was read as DNA FID counter -42, TRPC4 block inactive, TRPC6 activator inactive, TRPC6 inh inactive, TRPC4 agonist inactive and TRPC4 potent 55*.
Screening Cc1cccc(N2CCN(CC(=O)Nc3nccs3)CC2)c1C returned DNA FID counter -20, TRPC4 block inactive, TRPC6 activator 13*, TRPC6 inh -5.6*, TRPC4 agonist inactive and TRPC4 potent inactive.
c1ccc(-n2cc(CNCCc3cscn3)c(-c3ccc4c(c3)OCO4)n2)cc1 was read as DNA FID counter 17, TRPC4 block inactive, TRPC6 activator inactive, TRPC6 inh inactive, TRPC4 agonist 46* and TRPC4 potent inactive.
`Cn1ccnc1SCC(=O)NC1(C#N)CCCCC1` gave TRPC4 block inactive, TRPC6 activator inactive, TRPC6 inh inactive, TRPC4 agonist inactive and TRPC4 potent inactive.
`CCOc1cc(CNC2CCCC2)c(Cl)cc1OCC(=O)Nc1ccccc1` gave DNA FID counter 27, TRPC4 block inactive, TRPC6 activator inactive, TRPC6 inh inactive, TRPC4 agonist inactive and TRPC4 potent inactive.
For O=C(C[N+]1(CC#Cc2ccccc2)CCCCC1)c1ccccc1 the results were DNA FID counter 1, TRPC4 block inactive, TRPC6 activator inactive, TRPC6 inh inactive, TRPC4 agonist inactive and TRPC4 potent inactive.
CC(NCC(O)c1ccc([N+](=O)[O-])cc1)C12CC3CC(CC(C3)C1)C2 (configuration not stated) was read as DNA FID counter 38*, TRPC4 block inactive, TRPC6 activator inactive, TRPC6 inh inactive, TRPC4 agonist inactive and TRPC4 potent inactive.
`c1cc2c(cc1-c1[nH]ncc1CN1C[C@H]3CC[C@H]1C3)OCO2` gave DNA FID counter 1, TRPC4 block inactive, TRPC6 activator inactive, TRPC6 inh inactive, TRPC4 agonist inactive and TRPC4 potent inactive.
CC(=O)c1ccc(NC(=O)CSc2cn[nH]n2)cc1 was read as DNA FID counter -4, TRPC4 block inactive, TRPC6 activator inactive, TRPC6 inh inactive, TRPC4 agonist inactive and TRPC4 potent inactive.
`CCOCCCNCc1cc(Br)ccc1OCc1ccccc1` gave DNA FID counter 19, TRPC4 block -6*, TRPC6 activator inactive, TRPC6 inh inactive, TRPC4 agonist inactive and TRPC4 potent inactive.
For COC(=O)c1sccc1NC(=O)c1ccc(C#N)cc1 the results were DNA FID counter -8, TRPC4 block inactive, TRPC6 activator inactive, TRPC6 inh -5*, TRPC4 agonist inactive and TRPC4 potent inactive.
